According to article PMC11382152 (The Journal of Organic Chemistry, 2024):
Converted amounts (≈) assume the structure as drawn.

Columns and labels:
Assay in all cases: MIC assay
Assay type in all cases: cell-based
[1] = system: Staphylococcus epidermidis ATCC 14990; conditions: ATCC14990
Summary of the method: (§1)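 Test compounds were prepared as trifluoroacetate salts and assayed for MIC against a Gram-positive panel: B. subtilis, S. epidermidis, MSSA and MRSA. E. coli served as the Gram-negative negative-control organism. The natural parent peptide and vancomycin served as positive controls.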

[2] = system: Bacillus subtilis ATCC 6051; conditions: ATCC6051
Summary of the method: as §1

[3] = system: Escherichia coli ATCC 10798; conditions: ATCC10798
Summary of the method: as §1

## CN[C@H](CC(C)C)C(=O)N[C@H]1C(=O)N[C@@H](CC(N)=O)C(=O)N[C@H]2C(=O)N[C@H]3C(=O)N[C@H](C(=O)N[C@H](C(=O)O)c4cc(O)cc(O)c4-c4cc3ccc4O)[C@H](O)c3ccc(c(Cl)c3)Oc3cc2cc(c3O[C@@H]2O[C@H](CO)[C@@H](O)[C@H](O)[C@H]2O[C@H]2C[C@](C)(N)[C@H](O)[C@H](C)O2)Oc2ccc(cc2Cl)[C@H]1O [vancomycin]
[1]
  MIC: 2 µg/mL (≈ 1.38 µM)
[2]
  MIC: 0.125 to 0.25 µg/mL (≈ 0.0863 to 0.173 µM)
[3]
  MIC: > 32 µg/mL
